Laboratory results published in ChEMBL document CHEMBL3585302, “Synthesis and antibacterial activities of cadiolides A, B and C and analogues” (Bioorg Med Chem, 2015).

Key:
[1] = system: Bacillus subtilis; assay: Antibacterial activity against Bacillus subtilis CECT 35 assessed as inhibition of microbial growth incubated for 18 hrs by 2-fold microtiter broth dilution method; assay type: functional, organism-based; details: CECT 35, 18 h
Method in brief: (§1)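 Compounds in DMSO, ten 2-fold serial dilutions (125 down to 0.24 µg/mL tested). Bacteria at OD620 = 0.001 in Nutrient Broth mixed 1:1 with dilutions. Incubated overnight (18 h) at 28°C or 37°C according to strain. Growth read turbidimetrically at OD620. MIC is the lowest concentration giving complete growth inhibition. Triplicate runs. Tetracycline as reference.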

[2] = system: Enterococcus faecalis; assay: Antibacterial activity against Enterococcus faecalis CECT 481 assessed as inhibition of microbial growth incubated for 18 hrs by 2-fold microtiter broth dilution method; assay type: functional, organism-based; details: CECT 481, 18 h; method in brief: as §1
[3] = Toxicity in human neutrophils assessed as cell survival at 30 uM incubated for 24 hrs by annexin V-FITC and propidium iodide staining based cytofluorometry; details: neutrophil
Method in brief: (§2)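 Freshly isolated donor neutrophils (2 x 10⁶ cells/mL stock, diluted into supplemented RPMI) cultured 24 h with 30 or 100 µM. Stained with annexin V-FITC/propidium iodide; 1 x 10⁴ cells analysed by flow cytometry. Gating: annexin V+/PI− apoptotic, V+/PI+ late apoptotic/necrotic, V−/PI− viable. Mean ± SEM, n=3, compared against vehicle.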

[4] = Selectivity index, ratio of cytotoxicity against human neutrophils by MTT assay to antibacterial IC50 against Enterococcus faecalis CECT 481; assay type: toxicity; details: read-out: Selectivity Index
[5] = system: Escherichia coli; assay: Antibacterial activity against Escherichia coli CECT 100 assessed as inhibition of microbial growth incubated for 18 hrs by 2-fold microtiter broth dilution method; assay type: functional, organism-based; details: CECT 100, 18 h; method in brief: as §1
[6] = Toxicity in human neutrophils assessed as induction of apoptosis at 30 and 100 uM incubated for 24 hrs by annexin V-FITC and propidium iodide staining based cytofluorometry; assay type: cell-based; details: neutrophil; method in brief: as §2
[7] = Selectivity index, ratio of cytotoxicity against human neutrophils by MTT assay to antibacterial IC50 against Escherichia coli CECT 405; assay type: toxicity; details: read-out: Selectivity Index
[8] = system: Bacillus cereus; assay: Antibacterial activity against Bacillus cereus CECT 148 assessed as inhibition of microbial growth incubated for 18 hrs by 2-fold microtiter broth dilution method; assay type: functional, organism-based; details: CECT 148, 18 h; method in brief: as §1
[9] = Selectivity index, ratio of cytotoxicity against human neutrophils by annexin V-FITC and propidium iodide staining based cytofluorometry to antibacterial IC50 against Escherichia coli CECT 405; assay type: toxicity; details: read-out: Selectivity Index
[10] = system: Salmonella typhi; assay: Antibacterial activity against Salmonella typhi CECT 409 assessed as inhibition of microbial growth incubated for 18 hrs by 2-fold microtiter broth dilution method; assay type: functional, organism-based, Salmonella enterica subsp. enterica serovar Typhi; details: Salmonella enterica, CECT 409, 18 h
Method in brief: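 Compounds in DMSO, ten 2-fold serial dilutions (125 down to 0.24 µg/mL), mixed 1:1 with bacteria in Nutrient Broth at OD620 = 0.001. Incubated overnight (18 h) at 28 or 37 °C depending on strain. Growth read turbidimetrically at OD620; MIC is the lowest concentration completely inhibiting growth, per CLSI. Triplicate runs; tetracycline reference.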

[11] = system: Pectobacterium carotovorum; assay: Antibacterial activity against Erwinia carotovora CECT 225 assessed as inhibition of microbial growth incubated for 18 hrs by 2-fold microtiter broth dilution method; assay type: functional, organism-based; details: CECT 225, 18 h; method in brief: as §1
[12] = Selectivity index, ratio of cytotoxicity against human neutrophils by annexin V-FITC and propidium iodide staining based cytofluorometry to antibacterial IC50 against Salmonella typhi CECT 409; assay type: toxicity; details: read-out: Selectivity Index
[13] = Selectivity index, ratio of cytotoxicity against human neutrophils by MTT assay to antibacterial IC50 against Staphylococcus aureus CECT 86; assay type: toxicity; details: read-out: Selectivity Index
[14] = Cytotoxicity against human neutrophils assessed as reduction in cell viability at 100 uM incubated for 24 hrs by MTT assay; assay type: cell-based; details: neutrophil
Method in brief: (§3)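 Neutrophils from buffy coats of healthy donors were isolated by Ficoll-Hypaque gradient and seeded at 2 x 10⁵ cells/mL in supplemented RPMI. Exposed to 30 or 100 µM for 24 h at 37 °C, then MTT (2 mg/mL in PBS) added for 3 h. Formazan dissolved in DMSO and read at 560 and 630 nm. Mean ± SEM of n=6-9 independent experiments, compared against vehicle.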

[15] = Toxicity in human neutrophils assessed as induction of necrosis at 100 uM incubated for 24 hrs by annexin V-FITC and propidium iodide staining based cytofluorometry; assay type: cell-based; details: neutrophil; method in brief: as §2
[16] = Selectivity index, ratio of cytotoxicity against human neutrophils by annexin V-FITC and propidium iodide staining based cytofluorometry to antibacterial IC50 against Staphylococcus aureus CECT 86; assay type: toxicity; details: read-out: Selectivity Index
[17] = Selectivity index, ratio of cytotoxicity against human neutrophils by annexin V-FITC and propidium iodide staining based cytofluorometry to antibacterial IC50 against Enterococcus faecalis CECT 481; assay type: toxicity; details: read-out: Selectivity Index
[18] = Selectivity index, ratio of cytotoxicity against human neutrophils by MTT assay to antibacterial IC50 against Salmonella typhi CECT 409; assay type: toxicity; details: read-out: Selectivity Index
[19] = Cytotoxicity against human neutrophils assessed as reduction in cell viability at 30 uM incubated for 24 hrs by MTT assay; assay type: cell-based; details: neutrophil; method in brief: as §3
[20] = system: Staphylococcus aureus; assay: Antibacterial activity against Staphylococcus aureus CECT 86 assessed as inhibition of microbial growth incubated for 18 hrs by 2-fold microtiter broth dilution method; assay type: functional, organism-based; details: CECT 86, 18 h; method in brief: as §1
[21] = system: Escherichia coli; assay: Antibacterial activity against Escherichia coli CECT 405 assessed as inhibition of microbial growth incubated for 18 hrs by 2-fold microtiter broth dilution method; assay type: functional, organism-based; details: CECT 405, 18 h; method in brief: as §1

| SMILES | MIC [1] | IC50 [2] | MIC [2] | Activity [3] | selectivity ratio [4] | IC50 [5] | MIC [5] | Activity [6] | selectivity ratio [7] | IC50 [8] | MIC [8] | selectivity ratio [9] | IC50 [10] | MIC [10] | MIC [11] | selectivity ratio [12] | selectivity ratio [13] | Activity [14] | Activity [15] | selectivity ratio [16] | further results |
| --- | --- | --- | --- | --- | --- | --- | --- | --- | --- | --- | --- | --- | --- | --- | --- | --- | --- | --- | --- | --- | --- |
| O=C1O/C(=C\c2ccc(O)c(Br)c2)C(c2ccc(O)c(Br)c2)=C1C(=O)c1ccco1 | 125 µg/mL | 3.66 µM | 1.95 µg/mL | Non-toxic | 5 | 29.4 µM | 15.6 µg/mL | Non-toxic | 5 | 3.66 µM | 1.95 µg/mL | 5 | 3.66 µM | 1.95 µg/mL | 125 µg/mL | 5 | 5 | Toxic | 95% | 5 | selectivity ratio [17]: 5; selectivity ratio [18]: 5; Activity [19]: Non-toxic; IC50 [20]: 3.66 µM; MIC [20]: 1.95 µg/mL; IC50 [21]: 3.66 µM; MIC [21]: 1.95 µg/mL |
| O=C1O/C(=C\c2ccc(O)c(Br)c2)C(c2cc(Br)c(O)c(Br)c2)=C1C(=O)c1ccc(O)c(Br)c1 | 125 µg/mL | 2.72 µM | 1.95 µg/mL | Non-toxic | 5 | > 175 µM | > 125 µg/mL | Non-toxic | 5 | 2.72 µM | 1.95 µg/mL | 5 | 2.72 µM | 1.95 µg/mL | 125 µg/mL | 5 | 5 | Toxic | 36% | 5 | selectivity ratio [17]: 5; selectivity ratio [18]: 5; Activity [19]: Non-toxic; IC50 [20]: 2.72 µM; MIC [20]: 1.95 µg/mL; IC50 [21]: 2.72 µM; MIC [21]: 1.95 µg/mL |
| O=C1O/C(=C\c2ccc(O)c(Br)c2)C(c2cc(Br)c(O)c(Br)c2)=C1C(=O)c1ccco1 | 125 µg/mL | 3.19 µM | 1.95 µg/mL | Non-toxic | 5 | 25.6 µM | 15.6 µg/mL | Non-toxic | 5 | 6.38 µM | 3.9 µg/mL | 5 | 3.19 µM | 1.95 µg/mL | 125 µg/mL | 5 | 5 | Toxic | 57% | 5 | selectivity ratio [17]: 5; selectivity ratio [18]: 5; Activity [19]: Non-toxic; IC50 [20]: 3.19 µM; MIC [20]: 1.95 µg/mL; IC50 [21]: 6.38 µM; MIC [21]: 3.9 µg/mL |
| O=C1O/C(=C\c2ccc(O)c(Br)c2)C(c2ccc(O)c(Br)c2)=C1C(=O)c1ccc(O)c(Br)c1 | 125 µg/mL | 3.06 µM | 1.95 µg/mL | Non-toxic | 5 | > 196 µM | > 125 µg/mL | Non-toxic | 5 | 3.06 µM | 1.95 µg/mL | 5 | 3.06 µM | 1.95 µg/mL | 125 µg/mL | 5 | 5 | Toxic | 98% | 5 | selectivity ratio [17]: 5; selectivity ratio [18]: 5; Activity [19]: Non-toxic; IC50 [20]: 3.06 µM; MIC [20]: 1.95 µg/mL; IC50 [21]: 3.06 µM; MIC [21]: 1.95 µg/mL |
